Reference: ChEMBL document CHEMBL4765233, “From Lead to Drug Candidate: Optimization of 3-(Phenylethynyl)-1H-pyrazolo[3,4-d]pyrimidin-4-amine Derivatives as Agents for the Treatment of Triple Negative Breast Cancer” (J Med Chem, 2016)
Calls of active or inactive are those of the source. No cut-off for these calls is given here.

Key:
[1] = AUC (0 to infinity) in Sprague-Dawley rat at 10 mg/kg, po administered via gavage by LC-MS analysis; assay type: ADME, organism-based; set-up: time infinity, route oral, dose 10 mg/kg; conditions: in vivo
[2] = target: Receptor tyrosine-protein kinase erbB-2 (Homo sapiens, UniProt P04626, G778D); experiment: Inhibition of human recombinant ERBB2 G778D mutant (676 to end residues) using poly(Glu,Tyr)4:1 as substrate incubated for 40 mins in presence of [gamma33P-ATP] by radiometric scintillation counting analysis
[3] = Inhibition of human recombinant EGFR T790M/L858R mutant (696 to end residues) using GGMEDIYFEFMGGKKK as substrate incubated for 40 mins in presence of [gamma33P-ATP] by radiometric scintillation counting analysis
Summary of the method: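 Radiometric kinase assay run as an external profiling service, with ATP at the Km of each kinase. IC50 values are means of two independent experiments.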

PLC-PRF-5 = experiment: Antiproliferative activity against human PLC-PRF-5 cells assessed as reduction in cell viability incubated for 72 hrs by MTT assay; assay type: functional, cell-based; conditions: PLC-PRF-5, 72 h
Summary of the method: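 MTT viability assay. ATCC cell lines were grown in designated medium with 10% FBS at 37 °C, 5% CO2. Cells seeded at 1500−30000 per well and incubated 24 h, then exposed to compound (0−10 μg/mL) for 72 h. MTT added for 2−4 h. Formazan dissolved in DMSO (adherent) or acidified SDS overnight (suspension), absorbance read at 570 nm. Triplicates; IC50 calculated.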

MDA-MB-231 [4] = experiment: Induction of apoptosis in human MDA-MB-231 cells assessed as live cells at 0.01 uM incubated for 24 hrs by annexin V-FITC and propidium iodide staining based flow cytometry analysis (reference value: 96.95 %); assay type: functional
MDA-MB-231 [5] = experiment: Antimigratory activity against human MDA-MB-231 cells assessed as inhibition of cell migration at 0.3 uM incubated for 20 hrs by wound healing assay; assay type: functional, cell-based
Summary of the method: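 MDA-MB-231 monolayer grown to confluence, scratched with a sterile pipet tip, rinsed with physiological saline, then given DMEM containing vehicle or compound. Wound imaged after 20 h to assess migration.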

MDA-MB-231 [6] = experiment: Inhibition of MEK phosphorylation in human MDA-MB-231 cells at 0.01 to 0.3 uM incubated for 20 hrs by Western blot analysis; assay type: cell-based; conditions: dose 0.01-0.3 µM
Summary of the method: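 MDA-MB-231 cells treated with a series of concentrations for 20 h at 37 °C. Cells washed with ice-cold saline and lysed in RIPA buffer with protease cocktail. Lysates cleared at 12000 rpm for 10 min at 4 °C and protein quantified by Bradford. Equal protein separated by SDS-PAGE, transferred to PVDF and probed with antibodies.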

MDA-MB-435 = experiment: Antitumor activity against human MDA-MB-435 cells xenografted in SCID mouse assessed as tumor growth inhibition at 40 mg/kg, po QD for 21 days and measured every 3 days; assay type: functional; conditions: MDA-MB-435, po, 504 h, time 21 day
Summary of the method: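 SCID mice (5−6 weeks) injected subcutaneously with 100 μL of cells at 5 × 10^7/mL. At 150−200 mm3 mice randomized, 6 per group. Oral compounds given in water with 25% PEG400 plus 5% DMSO; paclitaxel given 10 mg/kg/week iv. Tumor volume a×b²/2 and body weight measured every 3 days. Inhibition rate (c−d)/c×100% against vehicle control.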

Mus musculus = experiment: In vivo inhibition of ERK in SCID mouse xenografted with human MDA-MB-231 cells assessed as reduction in phosphorylation of ERK in tumor tissue at 40 mg/kg, po QD for 21 days by immunohistochemical analysis; assay type: functional, organism-based; conditions: dose 40.0 mg/kg/day, time 21.0 day
Summary of the method: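 Tumors taken from xenografted SCID mice dosed orally at 40 mg/kg/q.d. or given control; mice euthanized at set times. Tumors formalin-fixed and paraffin-embedded, stained by immunohistochemistry for phospho-proteins, and imaged by light microscopy.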

MDA-MB-231 [7] = experiment: Induction of apoptosis in human MDA-MB-231 cells xenografted in SCID mouse assessed as increase in cleaved caspase-3 level in tumor tissue at 40 mg/kg, po QD for 21 days by immunohistochemical analysis; assay type: functional, organism-based; conditions: dose 40.0 mg/kg/day, time 21.0 day
Summary of the method: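 SCID mice carried subcutaneous MDA-MB-231 xenografts (5 × 10^6 cells in 100 μL). Oral dosing in water with 25% PEG400 and 5% DMSO began at 150–200 mm3. Tumours were removed at the end of study, formalin-fixed and paraffin-embedded, then immunostained.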

[8] = Acute toxicity in Sprague-Dawley rat assessed as histopathological changes in kidney at 100 mg/kg, po administered as single dose measured after 24 hrs by H and E staining based light microscope analysis; assay type: organism-based; conditions: in vivo
Summary of the method: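 Sprague-Dawley rats received a single oral dose of 100 mg/kg in sterile water with 25% (v/v) PEG400 plus 5% DMSO. Organs were examined by histology and immunohistochemistry for pathological changes. Behaviour and side effects were checked daily.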

Chain of Receptor tyrosine-protein kinase erbB-2 (P04626 23-1255 G778D limits assumed): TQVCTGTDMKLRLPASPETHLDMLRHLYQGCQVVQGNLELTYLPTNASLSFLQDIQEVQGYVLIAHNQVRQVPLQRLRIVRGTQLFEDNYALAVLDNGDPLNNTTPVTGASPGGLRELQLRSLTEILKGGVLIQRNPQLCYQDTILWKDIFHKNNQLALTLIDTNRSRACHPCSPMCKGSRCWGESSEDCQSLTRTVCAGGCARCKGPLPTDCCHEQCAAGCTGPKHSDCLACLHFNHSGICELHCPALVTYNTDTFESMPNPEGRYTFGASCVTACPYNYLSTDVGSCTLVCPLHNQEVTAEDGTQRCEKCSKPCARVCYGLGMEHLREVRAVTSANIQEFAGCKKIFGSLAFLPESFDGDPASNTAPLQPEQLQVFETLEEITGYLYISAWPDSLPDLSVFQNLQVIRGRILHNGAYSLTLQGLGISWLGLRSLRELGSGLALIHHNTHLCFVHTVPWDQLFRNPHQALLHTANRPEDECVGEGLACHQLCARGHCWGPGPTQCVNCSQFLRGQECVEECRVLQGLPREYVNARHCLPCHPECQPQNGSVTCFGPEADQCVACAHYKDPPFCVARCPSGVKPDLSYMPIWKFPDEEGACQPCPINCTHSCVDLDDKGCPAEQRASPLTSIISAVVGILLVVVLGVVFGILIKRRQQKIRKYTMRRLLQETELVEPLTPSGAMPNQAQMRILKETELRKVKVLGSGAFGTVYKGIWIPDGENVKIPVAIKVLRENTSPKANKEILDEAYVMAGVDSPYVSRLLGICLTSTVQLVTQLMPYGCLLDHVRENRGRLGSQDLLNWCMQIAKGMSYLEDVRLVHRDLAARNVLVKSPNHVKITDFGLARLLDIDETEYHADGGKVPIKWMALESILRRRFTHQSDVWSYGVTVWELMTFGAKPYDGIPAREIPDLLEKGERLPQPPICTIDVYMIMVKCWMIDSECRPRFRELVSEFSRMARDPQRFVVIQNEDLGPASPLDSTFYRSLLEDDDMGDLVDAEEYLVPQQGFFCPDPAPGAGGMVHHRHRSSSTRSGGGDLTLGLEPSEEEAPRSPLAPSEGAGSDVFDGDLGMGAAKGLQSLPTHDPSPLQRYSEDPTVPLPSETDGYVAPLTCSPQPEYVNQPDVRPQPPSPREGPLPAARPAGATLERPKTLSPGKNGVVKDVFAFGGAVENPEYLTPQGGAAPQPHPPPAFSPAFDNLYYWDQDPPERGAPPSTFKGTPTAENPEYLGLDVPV

Work on `Cc1ccc(NC(=O)c2ccc(C)c(C(F)(F)F)c2)cc1C#Cc1nn([C@H]2CC[C@H](O)CC2)c2ncnc(N)c12` yielded an AUC(0-inf) [1] of 2950 ng·h/mL, an IC50 [2] of 165 nM and an IC50 [3] of 8 nM. For the same compound, the IC50 (PLC-PRF-5) was 10000 nM, the Activity (MDA-MB-231 [4]) was 91.3% and the Activity (MDA-MB-231 [5]) was “Active”. For the same compound, the inhibition (MDA-MB-231 [6]) was “Active”, the inhibition in vivo at 40 mg/kg/day (MDA-MB-435) was 100% and the inhibition (Mus musculus) was “Active”. For the same compound, the Activity (MDA-MB-231 [7]) was “Active” and the Activity [8] was “Non-Toxic”.
